Measurements reported in publication PMC5623067 (Bioorganic & medicinal chemistry letters, 2017).
Values joined by “and” are separate entries in the source; they are usually repeats but may differ in a detail not shown here. Equal entries are not always repeated.

How the values were obtained:
human topoisomerase IIα [1] = target: T1, human topoisomerase IIα (Homo sapiens, UniProt P11388); assay: Inhibition of topoisomerase IIα-mediated DNA cleavage in the presence of Ca2+; assay type: biochemical; settings: Ca2+ in place of Mg2+; 150 nM enzyme; xanthone up to 10 µM
Outline: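 Negatively supercoiled DNA incubated with 150 nM human topoisomerase IIα and test compound. CaCl2 was added to raise baseline enzyme-mediated DNA cleavage. Cleaved DNA was resolved on gels, with controls of DNA without enzyme and enzyme without compound. Cleavage without compound was set to 100%. Gels are representative of 3 experiments, and standard deviations come from 2-3 independent experiments.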

human topoisomerase IIα [2] = target: T1, human topoisomerase IIα; assay: DNA relaxation catalyzed by 150 nM topoisomerase IIα; assay type: biochemical; settings: 10 µM compound
Outline: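 Negatively supercoiled DNA relaxed by 150 nM human topoisomerase IIα with test compound present. Gels show supercoiled DNA without enzyme and enzyme-treated DNA without compound as controls. Each gel is representative of 2-4 independent experiments.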

human topoisomerase IIα [3] = target: T1, human topoisomerase IIα; assay: DNA; assay type: biochemical; settings: kDNA decatenation
human topoisomerase IIα [4] = target: T1, human topoisomerase IIα; assay: Competition assay: block of etoposide-enhanced DNA cleavage; assay type: biochemical; settings: 100 µM etoposide; 5-100 µM compound (compound 5 up to 10 µM)
human topoisomerase IIα [5] = target: T1, human topoisomerase IIα; assay: DNA relaxation assay; assay type: biochemical; settings: 3 nM enzyme; for IC50: IC50 for inhibition of DNA relaxation, negatively supercoiled DNA
human topoisomerase IIα [6] = target: T1, human topoisomerase IIα; assay: ATP hydrolysis catalyzed by topoisomerase IIα; assay type: biochemical; settings: up to 50 µM
[7] = Solubility limit noted in the assays; assay type: physicochemical; settings: only used up to 10 µM

T1 sequence (P11388 whole entry): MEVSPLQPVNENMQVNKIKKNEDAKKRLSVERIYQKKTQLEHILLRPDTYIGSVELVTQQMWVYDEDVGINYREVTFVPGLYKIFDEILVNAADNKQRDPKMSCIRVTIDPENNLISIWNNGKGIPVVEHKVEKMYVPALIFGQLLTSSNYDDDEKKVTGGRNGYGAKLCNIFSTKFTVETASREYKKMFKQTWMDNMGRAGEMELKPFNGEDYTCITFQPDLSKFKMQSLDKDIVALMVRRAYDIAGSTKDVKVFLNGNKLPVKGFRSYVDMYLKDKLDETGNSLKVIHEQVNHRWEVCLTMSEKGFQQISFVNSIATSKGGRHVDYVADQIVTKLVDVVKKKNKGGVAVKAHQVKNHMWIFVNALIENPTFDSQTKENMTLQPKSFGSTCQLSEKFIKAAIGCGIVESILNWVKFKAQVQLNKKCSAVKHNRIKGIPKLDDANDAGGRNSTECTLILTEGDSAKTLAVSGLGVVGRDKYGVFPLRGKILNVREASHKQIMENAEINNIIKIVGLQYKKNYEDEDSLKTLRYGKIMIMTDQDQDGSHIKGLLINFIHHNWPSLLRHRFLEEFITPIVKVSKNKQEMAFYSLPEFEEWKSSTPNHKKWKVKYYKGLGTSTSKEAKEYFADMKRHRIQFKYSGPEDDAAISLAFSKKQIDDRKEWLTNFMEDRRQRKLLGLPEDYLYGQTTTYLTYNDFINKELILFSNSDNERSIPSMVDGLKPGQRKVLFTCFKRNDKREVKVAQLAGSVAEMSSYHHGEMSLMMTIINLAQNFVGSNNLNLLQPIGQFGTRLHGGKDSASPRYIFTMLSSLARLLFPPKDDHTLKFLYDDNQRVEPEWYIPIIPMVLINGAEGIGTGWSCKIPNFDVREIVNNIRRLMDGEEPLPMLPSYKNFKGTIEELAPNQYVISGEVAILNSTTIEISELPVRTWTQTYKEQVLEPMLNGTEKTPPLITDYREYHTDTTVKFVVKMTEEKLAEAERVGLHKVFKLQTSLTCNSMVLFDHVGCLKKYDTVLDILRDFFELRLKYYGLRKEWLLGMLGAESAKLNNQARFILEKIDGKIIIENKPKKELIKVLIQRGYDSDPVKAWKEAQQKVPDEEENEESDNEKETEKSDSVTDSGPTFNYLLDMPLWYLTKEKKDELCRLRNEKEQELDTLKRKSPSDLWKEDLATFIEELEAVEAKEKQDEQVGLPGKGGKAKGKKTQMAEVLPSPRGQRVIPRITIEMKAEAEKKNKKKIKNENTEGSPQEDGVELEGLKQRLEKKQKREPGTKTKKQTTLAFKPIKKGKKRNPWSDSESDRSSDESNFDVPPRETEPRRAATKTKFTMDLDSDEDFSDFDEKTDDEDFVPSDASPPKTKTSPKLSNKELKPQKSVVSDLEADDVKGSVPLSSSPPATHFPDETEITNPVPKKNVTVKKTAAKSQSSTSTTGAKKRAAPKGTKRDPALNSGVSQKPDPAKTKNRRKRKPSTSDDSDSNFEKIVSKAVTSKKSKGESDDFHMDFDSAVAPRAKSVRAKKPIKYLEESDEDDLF

inhibition of enzyme-mediated DNA cleavage (human topoisomerase IIα [1]) | inhibition of DNA relaxation by 150 nM enzyme (human topoisomerase IIα [2]) | order of potency in decatenation assay (human topoisomerase IIα [3]) | ability to block DNA cleavage enhancement by etoposide (human topoisomerase IIα [4]) | IC50 (human topoisomerase IIα [5]) | inhibition of ATP hydrolysis in the absence of DNA (human topoisomerase IIα [6]) | solubility in assay [7] | ability to inhibit DNA relaxation at 10 µM (human topoisomerase IIα [5]; 10 µM) | Structure (SMILES)
do not inhibit the DNA cleavage step | complete (or near complete) inhibition | much more potent than compound 6 | competed with etoposide |  |  |  |  | Cl.Cl.NCCCNCC(O)COc1cc(O)c2c(=O)c3ccccc3oc2c1 (stereo not drawn) [compound 2]
do not inhibit the DNA cleavage step | complete (or near complete) inhibition | much more potent than compound 6 | competed with etoposide | 2.5 to 5 µM and < 5 µM | no inhibition was observed |  |  | NCCCCNCCCNCC(O)COc1cc(O)c2c(=O)c3ccccc3oc2c1.O=C(O)C(F)(F)F.O=C(O)C(F)(F)F.O=C(O)C(F)(F)F (stereo not drawn) [compound 4]
do not inhibit the DNA cleavage step | complete (or near complete) inhibition | much more potent than compound 6 | competed with etoposide | ~1 µM and < 5 µM |  | solubility issues |  | Cl.Cl.Cl.Cl.NCCCNCCCCNCCCNCC(O)COc1cc(O)c2c(=O)c3ccccc3oc2c1 (stereo not drawn) [compound 5]
 | no ability to inhibit DNA relaxation |  |  |  |  |  | no ability to inhibit DNA relaxation | O=c1c2ccccc2oc2cc(O)cc(O)c12 [compound 6, 1,3-dyhydroxy-9h-xanthen-9-one]
